High-throughput results (PubChem BioAssay)
The list is not random: actives were taken first. Their share in the collection is about 5.3%.
Beta apoptosis = inhibitors of cytokine-induced beta cell apoptosis, primary screen, luminescence; INS-1E cytokine-induced death, ATP luminescence, 48 h; percent of positive-control rescue, neutral wells zero; protection from apoptosis, % (no concentration beside the values); 300,000 tested, 0.8% active; AID 435005, 2010;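 active means Every replicate reaches about 75%, or at least half do and their mean reaches it too, limit read from the data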;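 further: 0% = cytokine-treated negative control wells and 100% = positive control rescue; higher means more ATP so stronger rescue from cytokine killing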
T cruzi inh = inhibitors of intracellular T. cruzi growth, primary screen, luminescence, NIH3T3 host cells; T. cruzi beta-gal in NIH3T3, 90 h; inhibition, % (test concentration not listed); 300,000 tested, 1.4% active; AID 1885, 2009;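 active means mean inhibition across valid replicates above about 55%, limit read from the data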;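 further: signal also drops with host cell toxicity which is not excluded here; 0% = plate median of DMSO wells and 100% = zero luminescence signal; higher percent means less beta-gal luminescence so fewer parasites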
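Test system: β-gal T. cruzi (Tulahuen C4) inside NIH/3T3 cells / Quantity: 5,000 cells/well / Measured by: luminescence from GalScreen with 0.05% NP40, read after 60 min / Medium: DMEM plus 2% FBS / Measure: parasite load inhibition, % / Reagent: Tulahuen C4 trypomastigotes, 5000/well / Schedule: co-culture of at least 90 h after 3 h attachment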
Mdm2 MdmX PPI = inhibitors of human Mdm2-MdmX association, primary screen, cell-based, luminescence, split luciferase, SaOS-2, uHTS | inhibition, % at 8 µM | 330,000 tested, 3% active | SaOS-2 split-luciferase Mdm2/MdmX complementation;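 active means inhibition of at least 50% at 8 µM in the primary screen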
Target sequence (O15151 whole entry, looked up): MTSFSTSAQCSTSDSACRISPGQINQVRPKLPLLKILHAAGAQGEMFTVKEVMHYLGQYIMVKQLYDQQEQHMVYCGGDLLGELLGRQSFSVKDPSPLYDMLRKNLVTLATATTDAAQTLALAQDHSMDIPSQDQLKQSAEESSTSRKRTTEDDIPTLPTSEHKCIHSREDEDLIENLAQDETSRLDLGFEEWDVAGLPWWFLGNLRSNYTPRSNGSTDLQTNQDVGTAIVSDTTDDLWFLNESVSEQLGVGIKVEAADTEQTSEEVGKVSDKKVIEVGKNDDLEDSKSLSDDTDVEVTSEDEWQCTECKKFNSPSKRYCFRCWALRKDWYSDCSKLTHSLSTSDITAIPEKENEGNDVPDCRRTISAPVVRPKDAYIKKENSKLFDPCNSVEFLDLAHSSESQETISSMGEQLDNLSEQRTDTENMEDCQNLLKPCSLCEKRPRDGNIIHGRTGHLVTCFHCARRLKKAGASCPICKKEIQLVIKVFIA
Target sequence (Q00987 whole entry, looked up): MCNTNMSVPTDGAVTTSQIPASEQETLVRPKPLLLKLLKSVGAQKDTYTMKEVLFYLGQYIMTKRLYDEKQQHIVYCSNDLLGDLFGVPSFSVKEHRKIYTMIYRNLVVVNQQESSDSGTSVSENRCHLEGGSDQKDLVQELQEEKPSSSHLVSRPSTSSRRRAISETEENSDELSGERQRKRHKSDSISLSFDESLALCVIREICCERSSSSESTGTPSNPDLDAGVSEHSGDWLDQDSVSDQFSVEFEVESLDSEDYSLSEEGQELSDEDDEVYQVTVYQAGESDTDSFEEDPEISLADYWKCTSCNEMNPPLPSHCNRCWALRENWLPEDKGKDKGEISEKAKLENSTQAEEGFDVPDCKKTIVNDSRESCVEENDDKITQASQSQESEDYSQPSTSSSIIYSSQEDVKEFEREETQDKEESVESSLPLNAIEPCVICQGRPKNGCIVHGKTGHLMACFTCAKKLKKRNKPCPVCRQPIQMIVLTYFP
CSC inhib = cancer stem cell viability inhibitors, primary screen, luminescence | 300,000 tested, 1.1% active | inhibition, % at 7.5 µM | cancer stem cell-like cells viability; in the data active means inhibition above about 75%; tested in HMLE shEcad cells
Calb FLC = C. albicans growth inhibition with fluconazole, primary screen, CaCi-2 strain, Alamar Blue fluorescence; C. albicans CaCi-2 (fluconazole-resistant clinical isolate) + fluconazole, 48 h; growth inhibition, % (test concentration not listed); 300,000 tested, 0.57% active; AID 1979, 2009;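 active means growth inhibition above about 58% in most replicates, limit read from the data, passing the limit was not always enough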;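 further: all wells also contain fluconazole at 8 µg/ml as a sub-toxic cotreatment; 0% = median of DMSO wells and 100% = median of geldanamycin control wells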
NALP3 yeast inh = NALP3 inflammasome inhibitors in reconstituted yeast, primary screen, luminescence, uHTS; Yeast reconstituted NLRP3/ASC/caspase-1, beta-gal luminescence, 24 h; inhibition, % at 10 µM; 330,000 tested, 0.39% active; AID 2825, 2010;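 active means inhibition of 50% or more; inactive means inhibition below 50%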;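 further: plate controls were induced DMSO wells for no effect and uninduced yeast grown without galactose for full effect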
Mdm2 MdmX conf = Mdm2-MdmX complex disruptors, retested hits, confirmation, luminescence, single concentration; shares compounds with Mdm2 MdmX PPI; Mdm2-MdmX binding, luminescent assay; inhibition, % at 8 µM; 10,000 tested, 55% active; AID 489028, 2010; in the data active means inhibition above about 40%
FLuc counter = full-length luciferase signal inhibition, confirmation, counter-screen for Mdm2/MdmX interaction inhibitor project, cell-based, single concentration, SaOS-2 | inhibition, % at 8 µM | shares compounds with Mdm2 MdmX PPI | 6,200 tested, 77% active | AID 504607, 2011 | SaOS-2 full-length luciferase counterscreen, luminescence;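 active means mean inhibition at 8 µM reaching about 37%, which flags the compound as non-specific, limit read from the data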;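 further: p53-null SaOS-2 cells with luciferase driven by a doxycycline-inducible promoter; compound on cells about two nights before reading with doxycycline added after day one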
Starred values were filed as active, the others as inactive; ? = inconclusive; / = not tested or not shown; + = active, no number.

SMILES | Beta apoptosis | T cruzi inh | Mdm2 MdmX PPI | CSC inhib | Calb FLC | NALP3 yeast inh | Mdm2 MdmX conf | FLuc counter
CCOC(=O)/C=C/C(=O)OCC(=O)Nc1c(Cl)cccc1Cl | -2 | -8 | 20 | 3 | 18 | 6 | / | /
COc1ccc(C2=Nn3c(nnc3-c3ccccc3F)SC2)cc1OC1CCOC1 (centres undefined) | 10 | / | 70* | 41 | / | 5 | 63* | 33
CCc1noc(C)c1C(=O)OC(C)C(=O)Nc1cc([N+](=O)[O-])ccc1OC (centres undefined) | 3 | 5 | 22 | -6 | -6 | 9 | / | /
COc1ccc2c(c1)c(=O)oc1c(C)c(OCC(=O)N3CCc4ccccc4C3)ccc12 | -3 | -4 | 53* | 6 | 0 | 13 | 13 | /
CC(C)C(=O)NC(c1cccs1)c1cc([N+](=O)[O-])c2cccnc2c1O (centres undefined) | 97* | -11 | 68* | 104* | 90* | 12 | 70* | 57*
O=C(Nc1cccnc1)Nc1cc(Cl)cc(Cl)c1 | 20 | 25 | 50* | 36 | 11 | 21 | 6 | /
C=CCN1C(=O)S/C(=C\c2ccc3c(c2)n(C)c(=O)n3C)C1=O | 1 | 5 | 21 | / | -3 | 11 | / | /
O=[N+]([O-])c1ccc2c(c1)C(O)n1nc(-c3ccc(Cl)cc3Cl)nc1S2 (centres undefined) | 0 | -20 | 50 | -9 | -2 | 9 | 54* | 102*
O=C(COc1ccc(F)cc1)NC1CC1 | -1 | -18 | 15 | 8 | 2 | 10 | / | /
CC(=O)Nc1nc(C)c(-c2csc(Nc3ccc(O)cc3)n2)s1 | 23 | / | 66* | / | / | 25 | 68* | 44*
CCN(CCCNC(=O)COc1cc(=O)n(CC)c2ccccc12)c1ccccc1 | -3 | 47 | 61* | -11 | -20 | -1 | 28 | /
COc1ccc(CN2CCN(C(=O)c3cc(-c4cccnc4)nc4ccc(Cl)cc34)CC2)c(OC)c1OC | 7 | -1 | 51* | 13 | -4 | 28 | 49* | 73*
Cc1ccc(-n2nnnc2-c2cccnc2)cc1 | -2 | -5 | 1 | -3 | 9 | 0 | / | /
O=C(COC(=O)c1ccc(Cl)c(S(=O)(=O)N2CCCCCC2)c1)Nc1ccccc1 | -9 | -6 | -3 | 4 | -10 | 3 | / | /
COc1cc(OC)c2c(-c3ccccc3)cc(=O)oc2c1C(CCN1CCCCC1)c1ccc(N(C)C)cc1 (centres undefined) | 42 | 41 | 79* | -1 | -16 | 3 | 16 | /
O=C(Nc1cccc([N+](=O)[O-])c1)c1[nH]ncc1Cl | -6 | -3 | -32 | 4 | ? | 4 | / | /
CCOC(=O)c1ccc(NC(=O)Nc2cccc(C)n2)cc1 | -1 | -2 | 57* | -3 | -7 | -6 | -10 | /
N#C/C(=C/c1ccc(N2CCCC2)c([N+](=O)[O-])c1)c1nc2ccccc2[nH]1 | 3 | 11 | 37 | -5 | 18 | 24 | / | /
COc1nc(NCCC2=CCCCC2)nc(OC)n1 | -7 | 14 | 1 | -12 | 6 | -5 | / | /
CCOC(=O)c1cnc2c(F)ccc(F)c2c1Sc1ccccc1 | -14 | -9 | -2 | 14 | 0 | 13 | / | /
Cc1ccc(/C(N)=N/OC(=O)c2ccc(C)cc2Cl)cc1 | -18 | -6 | 74* | 1 | -10 | 10 | 77* | +
CCn1nc(C)c(C(=O)Nc2cc(Oc3ccc(Cl)cc3)cc([N+](=O)[O-])c2)c1C | 2 | 28 | 57* | / | 13 | 13 | 45* | 53*
